Assay results: ChEMBL document CHEMBL4393701, “Appendix A. dithioloquinolinethiones as new potential multitargeted antibacterial and antifungal agents: Synthesis, biological evaluation and molecular docking studies” (2019)
Converted amounts (≈) assume the structure as drawn.

Columns and labels:
Bacillus cereus [1] = test: Antibacterial activity against Bacillus cereus clinical isolate after 24 hrs by iodonitrotetrazolium chloride dye based microdilution assay; assay type: functional
Method in brief: (§1)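 Fresh overnight cultures adjusted spectrophotometrically to 1×10^5 CFU/mL, giving 1.0×10^4 CFU per well in tryptic soy broth. Compounds were dissolved in 5% DMSO and tested at 0.001-1.0 mg/ml by serial dilution; 5% DMSO was the negative control. After 24 h at 37 °C, 0.2 mg/mL INT solution was added for 30 min at 37 °C and OD read at 655 nm. MIC is the lowest concentration giving significant growth inhibition versus the positive control. Duplicates, repeated three times.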

Bacillus cereus [2] = test: Bactericidal activity against Bacillus cereus clinical isolate incubated for 24 hrs followed by re-plating on tryptic soy broth; assay type: functional
Method in brief: (§2)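 Bacteria were grown in tryptic soy broth, 1.0×10^4 CFU per well, with compounds in 5% DMSO at 0.001-1.0 mg/ml for 24 h at 37 °C. Then 10 µL was subcultured into fresh TSB. MBC is the lowest concentration showing no growth after subculture, taken as 99.5% kill of the original inoculum. Duplicates, repeated three times.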

Micrococcus flavus [3] = test: Antibacterial activity against Micrococcus flavus ATCC 10240 after 24 hrs by iodonitrotetrazolium chloride dye based microdilution method; assay type: functional; settings: ATCC 10240, 24 h; method in brief: as §1
Micrococcus flavus [4] = test: Bactericidal activity against Micrococcus flavus ATCC 10240 incubated for 24 hrs followed by re-plating on tryptic soy broth; assay type: functional; settings: ATCC 10240, 24 h; method in brief: as §2
Staphylococcus aureus [5] = test: Antibacterial activity against Staphylococcus aureus ATCC 6538 after 24 hrs by iodonitrotetrazolium chloride dye based microdilution method; assay type: functional; settings: ATCC 6538, 24 h; method in brief: as §1
Staphylococcus aureus [6] = test: Bactericidal activity against Staphylococcus aureus ATCC 6538 incubated for 24 hrs followed by re-plating on tryptic soy broth; assay type: functional; settings: ATCC 6538, 24 h; method in brief: as §2
Listeria monocytogenes [7] = test: Antibacterial activity against Listeria monocytogenes NCTC 7973 after 24 hrs by iodonitrotetrazolium chloride dye based microdilution method; assay type: functional; settings: NCTC 7973, 24 h; method in brief: as §1
Listeria monocytogenes [8] = test: Bactericidal activity against Listeria monocytogenes NCTC 7973 incubated for 24 hrs followed by re-plating on tryptic soy broth; assay type: functional; settings: NCTC 7973, 24 h; method in brief: as §2
Enterobacter cloacae [9] = test: Antibacterial activity against Enterobacter cloacae clinical isolate after 24 hrs by iodonitrotetrazolium chloride dye based microdilution method; assay type: functional; method in brief: as §1
Enterobacter cloacae [10] = test: Bactericidal activity against Enterobacter cloacae incubated for 24 hrs followed by re-plating on tryptic soy broth; assay type: functional; method in brief: as §2
Pseudomonas aeruginosa [11] = test: Antibacterial activity against Pseudomonas aeruginosa ATCC 27853 after 24 hrs by iodonitrotetrazolium chloride dye based microdilution method; assay type: functional; settings: ATCC 27853, 24 h; method in brief: as §1
Pseudomonas aeruginosa [12] = test: Bactericidal activity against Pseudomonas aeruginosa ATCC 27853 incubated for 24 hrs followed by re-plating on tryptic soy broth; assay type: functional; settings: ATCC 27853, 24 h; method in brief: as §2
Salmonella typhimurium [13] = test: Antibacterial activity against Salmonella typhimurium ATCC 13311 after 24 hrs by iodonitrotetrazolium chloride dye based microdilution method; assay type: functional, Salmonella enterica subsp. enterica serovar Typhimurium; settings: Salmonella enterica, ATCC 13311, 24 h; method in brief: as §1
Salmonella typhimurium [14] = test: Bactericidal activity against Salmonella typhimurium ATCC 13311 incubated for 24 hrs followed by re-plating on tryptic soy broth; assay type: functional, Salmonella enterica subsp. enterica serovar Typhimurium; settings: Salmonella enterica, ATCC 13311, 24 h; method in brief: as §2
Escherichia coli [15] = test: Antibacterial activity against Escherichia coli ATCC 35210 after 24 hrs by iodonitrotetrazolium chloride dye based microdilution method; assay type: functional; settings: ATCC 35210, 24 h; method in brief: as §1
Escherichia coli [16] = test: Bactericidal activity against Escherichia coli ATCC 35210 incubated for 24 hrs followed by re-plating on tryptic soy broth; assay type: functional; settings: ATCC 35210, 24 h; method in brief: as §2
Aspergillus fumigatus [17] = test: Antifungal activity against Aspergillus fumigatus ATCC 1022 after 72 hrs by microdilution technique; assay type: functional; settings: ATCC 1022, 72 h
Method in brief: (§3)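 Spores were washed off malt agar with 0.85% saline containing 0.1% Tween 80 and adjusted to about 1.0×10^5 per well. Compounds in 5% DMSO were serially diluted (0.001-1.0 mg/ml) in malt broth with inoculum. Plates were shaken at 160 rpm for 72 h at 28 °C. MIC is the lowest concentration without visible growth under a binocular microscope. Three independent experiments in duplicate.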

Aspergillus fumigatus [18] = test: Fungicidal activity against Aspergillus fumigatus ATCC 1022 incubated for 72 hrs followed by sub-culturing on broth malt medium and measured after 72 hrs; assay type: functional; settings: ATCC 1022, 72 h
Method in brief: (§4)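 After 72 h exposure in malt broth, 2 µL from test wells was subcultured into wells holding 100 µL broth and incubated a further 72 h at 28 °C. MFC is the lowest concentration with no visible growth, taken as 99.5% kill of the original inoculum. Three independent experiments in duplicate.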

Aspergillus versicolor [19] = test: Antifungal activity against Aspergillus versicolor ATCC 11730 after 72 hrs by microdilution method; assay type: functional; settings: ATCC 11730, 72 h; method in brief: as §3
Aspergillus versicolor [20] = test: Fungicidal activity against Aspergillus versicolor ATCC 11730 incubated for 72 hrs followed by sub-culturing on broth malt medium and measured after 72 hrs; assay type: functional; settings: ATCC 11730, 72 h; method in brief: as §4
Aspergillus ochraceus [21] = test: Antifungal activity against Aspergillus ochraceus ATCC 12066 after 72 hrs by microdilution technique; assay type: functional; settings: ATCC 12066, 72 h; method in brief: as §3
Aspergillus ochraceus [22] = test: Fungicidal activity against Aspergillus ochraceus ATCC 12066 incubated for 72 hrs followed by sub-culturing on broth malt medium and measured after 72 hrs; assay type: functional; settings: ATCC 12066, 72 h; method in brief: as §4
Aspergillus niger [23] = test: Antifungal activity against Aspergillus niger ATCC 6275 after 72 hrs by microdilution technique; assay type: functional; settings: ATCC 6275, 72 h; method in brief: as §3
Aspergillus niger [24] = test: Fungicidal activity against Aspergillus niger ATCC 6275 incubated for 72 hrs followed by sub-culturing on broth malt medium and measured after 72 hrs; assay type: functional; settings: ATCC 6275, 72 h; method in brief: as §4
Trichoderma viride [25] = test: Antifungal activity against Trichoderma viride IAM 5061 after 72 hrs by microdilution technique; assay type: functional; settings: IAM 5061, 72 h; method in brief: as §3
Trichoderma viride [26] = test: Fungicidal activity against Trichoderma viride IAM 5061 incubated for 72 hrs followed by sub-culturing on broth malt medium and measured after 72 hrs; assay type: functional; settings: IAM 5061, 72 h; method in brief: as §4
Penicillium ochrochloron [27] = test: Antifungal activity against Penicillium ochrochloron ATCC 9112 after 72 hrs by microdilution technique; assay type: functional; settings: ATCC 9112, 72 h; method in brief: as §3
Penicillium ochrochloron [28] = test: Fungicidal activity against Penicillium ochrochloron ATCC 9112 incubated for 72 hrs followed by sub-culturing on broth malt medium and measured after 72 hrs; assay type: functional; settings: ATCC 9112, 72 h; method in brief: as §4
[29] = Antifungal activity against Penicillium funiculosum ATCC 36839 after 72 hrs by microdilution technique; assay type: functional; settings: Talaromyces pinophilus, ATCC 36839, 72 h; method in brief: as §3
[30] = Fungicidal activity against Penicillium funiculosum ATCC 36839 incubated for 72 hrs followed by sub-culturing on broth malt medium and measured after 72 hrs; assay type: functional; settings: Talaromyces pinophilus, ATCC 36839, 72 h; method in brief: as §4
Penicillium cyclopium [31] = test: Antifungal activity against Penicillium verrucosum var. cyclopium food isolate after 72 hrs by microdilution technique; assay type: functional; method in brief: as §3
Penicillium cyclopium [32] = test: Fungicidal activity against Penicillium verrucosum var. cyclopium food isolate incubated for 72 hrs followed by sub-culturing on broth malt medium and measured after 72 hrs; assay type: functional; method in brief: as §4

Row | SMILES | MIC (Bacillus cereus [1]) | MBC (Bacillus cereus [2]) | MIC (Micrococcus flavus [3]) | MBC (Micrococcus flavus [4]) | MIC (Staphylococcus aureus [5]) | MBC (Staphylococcus aureus [6]) | MIC (Listeria monocytogenes [7]) | MBC (Listeria monocytogenes [8]) | MIC (Enterobacter cloacae [9]) | MBC (Enterobacter cloacae [10]) | MIC (Pseudomonas aeruginosa [11]) | MBC (Pseudomonas aeruginosa [12]) | MIC (Salmonella typhimurium [13]) | MBC (Salmonella typhimurium [14]) | MIC (Escherichia coli [15]) | MBC (Escherichia coli [16]) | MIC (Aspergillus fumigatus [17]) | MFC (Aspergillus fumigatus [18]) | MIC (Aspergillus versicolor [19]) | MFC (Aspergillus versicolor [20]) | further results
1 | COc1cc2c(c([N+](=O)[O-])c1)NC(C)(C)c1ssc(=S)c1-2 | 44.1 µM (≈ 15 µg/mL) | 88.1 µM (≈ 30 µg/mL) | 132 µM (≈ 44.9 µg/mL) | 176 µM (≈ 59.9 µg/mL) | 88.1 µM (≈ 30 µg/mL) | 176 µM (≈ 59.9 µg/mL) | 176 µM (≈ 59.9 µg/mL) | 352 µM (≈ 120 µg/mL) | 88.1 µM (≈ 30 µg/mL) | 176 µM (≈ 59.9 µg/mL) | 88.1 µM (≈ 30 µg/mL) | 176 µM (≈ 60 µg/mL) | 176 µM (≈ 60 µg/mL) | 352 µM (≈ 120 µg/mL) | 132 µM (≈ 45 µg/mL) | 176 µM (≈ 59.9 µg/mL) | 17.6 ×10⁻² mM | 35.2 ×10⁻² mM | 4.41 ×10⁻² mM | 8.81 ×10⁻² mM | MIC (Aspergillus ochraceus [21]): 2.35 ×10⁻² mM; MFC (Aspergillus ochraceus [22]): 4.41 ×10⁻² mM; MIC (Aspergillus niger [23]): 4.41 ×10⁻² mM; MFC (Aspergillus niger [24]): 8.81 ×10⁻² mM; MIC (Trichoderma viride [25]): 3.23 ×10⁻² mM; MFC (Trichoderma viride [26]): 4.41 ×10⁻² mM; MIC (Penicillium ochrochloron [27]): 4.41 ×10⁻² mM; MFC (Penicillium ochrochloron [28]): 8.81 ×10⁻² mM; MIC [29]: 4.41 ×10⁻² mM; MFC [30]: 8.81 ×10⁻² mM; MIC (Penicillium cyclopium [31]): 6.46 ×10⁻² mM; MFC (Penicillium cyclopium [32]): 17.6 ×10⁻² mM
2 | CC1(C)S[C@@H]2[C@H](NC(=O)[C@H](N)c3ccccc3)C(=O)N2[C@H]1C(=O)O [AMPICILLIN] | 248 µM (≈ 86.7 µg/mL) | 372 µM (≈ 130 µg/mL) | 248 µM (≈ 86.7 µg/mL) | 372 µM (≈ 130 µg/mL) | 248 µM (≈ 86.7 µg/mL) | 372 µM (≈ 130 µg/mL) | 372 µM (≈ 130 µg/mL) | 744 µM (≈ 260 µg/mL) | 744 µM (≈ 260 µg/mL) | 1240 µM (≈ 433 µg/mL) | 372 µM (≈ 130 µg/mL) | 492 µM (≈ 172 µg/mL) | 248 µM (≈ 86.7 µg/mL) | 380 µM (≈ 133 µg/mL) | 744 µM (≈ 260 µg/mL) | 1240 µM (≈ 433 µg/mL) | – | – | – | – | –
3 | c1ccc(-c2ccc(C(c3ccccc3)n3ccnc3)cc2)cc1 (centres undefined) [BIFONAZOLE] | – | – | – | – | – | – | – | – | – | – | – | – | – | – | – | – | 48 ×10⁻² mM | 64 ×10⁻² mM | 48 ×10⁻² mM | 64 ×10⁻² mM | MIC (Aspergillus ochraceus [21]): 48 ×10⁻² mM; MFC (Aspergillus ochraceus [22]): 80 ×10⁻² mM; MIC (Aspergillus niger [23]): 48 ×10⁻² mM; MFC (Aspergillus niger [24]): 64 ×10⁻² mM; MIC (Trichoderma viride [25]): 64 ×10⁻² mM; MFC (Trichoderma viride [26]): 80 ×10⁻² mM; MIC (Penicillium ochrochloron [27]): 64 ×10⁻² mM; MFC (Penicillium ochrochloron [28]): 80 ×10⁻² mM; MIC [29]: 48 ×10⁻² mM; MFC [30]: 64 ×10⁻² mM; MIC (Penicillium cyclopium [31]): 48 ×10⁻² mM; MFC (Penicillium cyclopium [32]): 64 ×10⁻² mM
